Results taken from ChEMBL document CHEMBL1132637, “Design and synthesis of potent, selective, and orally bioavailable tetrasubstituted imidazole inhibitors of p38 mitogen-activated protein kinase” (J Med Chem, 1999).

tested on: not listed separately; assay: (§1) Clpl value in rat; type: ADME, organism-based; conditions: plasma, read-out: Clpl
How it was run: (§2)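 Male Sprague-Dawley rats, n = 3, dosed iv at 2 mg/kg or orally at 10 mg/kg. Mean plasma concentrations were followed over time. Pharmacokinetic parameters were derived from these plasma profiles.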

clearance | Structure (SMILES)
63 mL/min/kg | C[C@H](Nc1cc(-c2c(-c3cccc(C(F)(F)F)c3)nc(C3CCNCC3)n2C)ccn1)c1ccccc1
167 mL/min/kg | Nc1nccc(-c2[nH]c(C3CCNCC3)nc2-c2cccc(C(F)(F)F)c2)n1
38.3 mL/min/kg | C[C@H](Nc1nccc(-c2c(-c3cccc(C(F)(F)F)c3)nc(C3CCNCC3)n2C)n1)c1ccccc1

organism: Rattus norvegicus; assay: as §1; type: ADME, organism-based; conditions: in vivo; how it was run: as §2

Clpl | Structure (SMILES)
146 mL/min/kg | C[C@H](Nc1nccc(-c2[nH]c(C3CCNCC3)nc2-c2cccc(C(F)(F)F)c2)n1)c1ccccc1

tested on: not listed separately; assay: Oral maximum concentration in rat; type: ADME, organism-based; design: route oral; conditions: in vivo; how it was run: as §2

Cmax | Structure (SMILES)
390 nM | C[C@H](Nc1cc(-c2c(-c3cccc(C(F)(F)F)c3)nc(C3CCNCC3)n2C)ccn1)c1ccccc1
780 nM | C[C@H](Nc1nccc(-c2c(-c3cccc(C(F)(F)F)c3)nc(C3CCNCC3)n2C)n1)c1ccccc1

tested on: not listed separately; assay: Bioavailability in rat; type: ADME, organism-based; conditions: in vivo; how it was run: as §2

bioavailability | Structure (SMILES)
85% | C[C@H](Nc1cc(-c2c(-c3cccc(C(F)(F)F)c3)nc(C3CCNCC3)n2C)ccn1)c1ccccc1
0% | C[C@H](Nc1nccc(-c2[nH]c(C3CCNCC3)nc2-c2cccc(C(F)(F)F)c2)n1)c1ccccc1
0% | Nc1nccc(-c2[nH]c(C3CCNCC3)nc2-c2cccc(C(F)(F)F)c2)n1
64% | C[C@H](Nc1nccc(-c2c(-c3cccc(C(F)(F)F)c3)nc(C3CCNCC3)n2C)n1)c1ccccc1

tested on: not listed separately; assay: (§3) Vd sss value in rat; type: ADME, organism-based; conditions: in vivo, read-out: Vdss; how it was run: as §2

Vd | Structure (SMILES)
12.3 L/kg | C[C@H](Nc1cc(-c2c(-c3cccc(C(F)(F)F)c3)nc(C3CCNCC3)n2C)ccn1)c1ccccc1
1.23 L/kg | Nc1nccc(-c2[nH]c(C3CCNCC3)nc2-c2cccc(C(F)(F)F)c2)n1
12.7 L/kg | C[C@H](Nc1nccc(-c2c(-c3cccc(C(F)(F)F)c3)nc(C3CCNCC3)n2C)n1)c1ccccc1

organism: Rattus norvegicus; assay: as §3; type: ADME, organism-based; conditions: in vivo; how it was run: as §2

Vdss | Structure (SMILES)
6.5 L/kg | C[C@H](Nc1nccc(-c2[nH]c(C3CCNCC3)nc2-c2cccc(C(F)(F)F)c2)n1)c1ccccc1

tested on: not listed separately; assay: Intravenous half life in rat; type: ADME, organism-based; conditions: in vivo; how it was run: as §2

half-life | Structure (SMILES)
4.9 h | C[C@H](Nc1nccc(-c2c(-c3cccc(C(F)(F)F)c3)nc(C3CCNCC3)n2C)n1)c1ccccc1

tested on: not listed separately; assay: (§4) Intravenous half life in rat was determined; type: ADME, organism-based; conditions: in vivo; how it was run: as §2

half-life | Structure (SMILES)
2.85 h | C[C@H](Nc1cc(-c2c(-c3cccc(C(F)(F)F)c3)nc(C3CCNCC3)n2C)ccn1)c1ccccc1
0.132 h | Nc1nccc(-c2[nH]c(C3CCNCC3)nc2-c2cccc(C(F)(F)F)c2)n1

tested on: Rattus norvegicus; assay: as §4; type: ADME, organism-based; conditions: in vivo; how it was run: as §2

T1/2 | Structure (SMILES)
1 min | C[C@H](Nc1nccc(-c2[nH]c(C3CCNCC3)nc2-c2cccc(C(F)(F)F)c2)n1)c1ccccc1

target: T1, MAP kinase p38 (Homo sapiens, UniProt O15264+Q15759+Q16539+P53778); assay: Inhibition of LPS-induced release of Tumor necrosis factor-alpha (TNF-alpha) from human whole blood; type: functional, tissue-based; conditions: not given

Structure (SMILES) | IC50
C[C@H](Nc1nccc(-c2[nH]c(C3CCNCC3)nc2-c2cccc(C(F)(F)F)c2)n1)c1ccccc1 | 6 nM
C[C@@H](Nc1nccc(-c2[nH]c(C3CCNCC3)nc2-c2cccc(C(F)(F)F)c2)n1)c1ccccc1 | 0.4 nM

target: Dual specificity mitogen-activated protein kinase kinase; MEK1/2 (Homo sapiens, UniProt P36507+Q02750); assay: Inhibition of MEK-1, Mitogen activated protein kinase kinase 1; type: protein assay; conditions: not given

IC50 | Structure (SMILES)
> 10000 nM | C[C@H](Nc1cc(-c2c(-c3cccc(C(F)(F)F)c3)nc(C3CCNCC3)n2C)ccn1)c1ccccc1

target: T1, MAP kinase p38; assay: Inhibitory activity against Mitogen-activated protein kinase p38 (MAP kinase); type: protein assay; conditions: not given

IC50 | Structure (SMILES)
150 nM | Clc1ccccc1-c1nc(-c2ccccc2)[nH]c1-c1ccncc1
137 nM | Clc1cc(Cl)cc(-c2[nH]c(-c3ccccc3)nc2-c2ccncc2)c1
2100 nM | CC(C)c1ccc(-c2[nH]c(-c3ccccc3)nc2-c2ccncc2)cc1
130 nM | Clc1cccc(-c2nc(-c3ccccc3)[nH]c2-c2ccncc2)c1
120 nM | CNc1nccc(-c2[nH]c(-c3ccccc3)nc2-c2ccccc2)n1
180 nM | c1ccc(-c2nc(-c3ccccc3)c(-c3ccncc3)[nH]2)cc1
200 nM | FC(F)(F)c1ccc(-c2[nH]c(-c3ccccc3)nc2-c2ccncc2)cc1
970 nM | N#Cc1ccc(-c2[nH]c(-c3ccccc3)nc2-c2ccncc2)cc1
550 nM | COc1cccc(-c2[nH]c(-c3ccccc3)nc2-c2ccncc2)c1
1400 nM | Oc1ccc(-c2[nH]c(-c3ccccc3)nc2-c2ccncc2)cc1
140 nM | Oc1cccc(-c2nc(-c3ccccc3)[nH]c2-c2ccncc2)c1
0.97 nM | C[C@@H](Nc1nccc(-c2[nH]c(C3CCNCC3)nc2-c2cccc(C(F)(F)F)c2)n1)c1ccccc1

target: T1, MAP kinase p38; assay: Inhibition of Mitogen-activated protein kinase p38; type: protein assay; conditions: not given

IC50 | Structure (SMILES)
0.75 nM | C[C@H](Nc1nccc(-c2[nH]c(C3CCNCC3)nc2-c2cccc(C(F)(F)F)c2)n1)c1ccccc1
7 nM | Nc1nccc(-c2[nH]c(C3CCNCC3)nc2-c2cccc(C(F)(F)F)c2)n1

target: T2, RAF proto-oncogene serine/threonine-protein kinase (Homo sapiens, UniProt P04049); assay: Inhibitory activity against recombinant human RAF proto-oncogene serine/threonine-protein kinase; conditions: not given
T2 sequence (P04049 whole entry): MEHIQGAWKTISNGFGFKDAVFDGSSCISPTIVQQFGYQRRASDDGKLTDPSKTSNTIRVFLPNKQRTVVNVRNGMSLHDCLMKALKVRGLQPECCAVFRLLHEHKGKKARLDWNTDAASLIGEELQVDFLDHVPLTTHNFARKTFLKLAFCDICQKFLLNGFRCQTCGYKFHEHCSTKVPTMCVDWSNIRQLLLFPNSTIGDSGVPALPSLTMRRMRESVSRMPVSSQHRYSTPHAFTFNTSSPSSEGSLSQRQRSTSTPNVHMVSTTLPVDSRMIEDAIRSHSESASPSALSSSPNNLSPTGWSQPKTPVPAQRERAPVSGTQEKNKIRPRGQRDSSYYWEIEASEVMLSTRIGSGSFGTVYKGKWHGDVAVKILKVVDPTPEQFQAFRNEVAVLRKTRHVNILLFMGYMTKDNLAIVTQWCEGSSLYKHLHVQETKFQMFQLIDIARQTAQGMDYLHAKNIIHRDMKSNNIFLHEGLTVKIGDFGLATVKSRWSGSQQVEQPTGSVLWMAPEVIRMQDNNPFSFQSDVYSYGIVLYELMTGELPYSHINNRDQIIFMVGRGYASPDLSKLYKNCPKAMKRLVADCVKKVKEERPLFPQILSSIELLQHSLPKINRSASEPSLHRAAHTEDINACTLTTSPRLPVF

IC50 | Structure (SMILES)
610 nM | Clc1ccccc1-c1nc(-c2ccccc2)[nH]c1-c1ccncc1
1600 nM | Clc1cc(Cl)cc(-c2[nH]c(-c3ccccc3)nc2-c2ccncc2)c1
> 10000 nM | CC(C)c1ccc(-c2[nH]c(-c3ccccc3)nc2-c2ccncc2)cc1
90 nM | Clc1cccc(-c2nc(-c3ccccc3)[nH]c2-c2ccncc2)c1
2100 nM | CNc1nccc(-c2[nH]c(-c3ccccc3)nc2-c2ccccc2)n1
380 nM | c1ccc(-c2nc(-c3ccccc3)c(-c3ccncc3)[nH]2)cc1
1400 nM | FC(F)(F)c1ccc(-c2[nH]c(-c3ccccc3)nc2-c2ccncc2)cc1
86 nM | N#Cc1ccc(-c2[nH]c(-c3ccccc3)nc2-c2ccncc2)cc1
210 nM | COc1cccc(-c2[nH]c(-c3ccccc3)nc2-c2ccncc2)c1
390 nM | Oc1ccc(-c2[nH]c(-c3ccccc3)nc2-c2ccncc2)cc1
23 nM | Oc1cccc(-c2nc(-c3ccccc3)[nH]c2-c2ccncc2)c1
4500 nM | C[C@@H](Nc1nccc(-c2[nH]c(C3CCNCC3)nc2-c2cccc(C(F)(F)F)c2)n1)c1ccccc1

target: cAMP-dependent protein kinase (PKA) (Homo sapiens, UniProt P22694+P17612+P22612); assay: Inhibition of Protein kinase A; type: protein assay; conditions: not given
How it was run: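 PKA was run at room temperature with 10 µM [33P]ATP and 10 µM kemptide substrate, under the supplier's conditions. The reaction was stopped with 75 mM phosphoric acid. Product was captured on phosphocellulose filters, washed with phosphoric acid and counted by scintillation.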

IC50 | Structure (SMILES)
> 1500 nM | C[C@H](Nc1cc(-c2c(-c3cccc(C(F)(F)F)c3)nc(C3CCNCC3)n2C)ccn1)c1ccccc1

target: Protein kinase C (PKC); assay: Inhibition of Protein kinase C; type: protein assay; conditions: not given
How it was run: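 PKC (isozyme mix) was run at room temperature with 10 µM [33P]ATP and 70 µg/mL myelin basic protein substrate, under the supplier's conditions. Stopped with EDTA/pyrophosphate, filter-captured and counted by scintillation.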

IC50 | Structure (SMILES)
> 1500 nM | C[C@H](Nc1cc(-c2c(-c3cccc(C(F)(F)F)c3)nc(C3CCNCC3)n2C)ccn1)c1ccccc1

target: T3, Mitogen-activated protein kinase 9 (Homo sapiens, UniProt P45984); assay: Inhibition of c-Jun N-terminal kinase 2-alpha 2; conditions: not given
T3 sequence (P45984 whole entry): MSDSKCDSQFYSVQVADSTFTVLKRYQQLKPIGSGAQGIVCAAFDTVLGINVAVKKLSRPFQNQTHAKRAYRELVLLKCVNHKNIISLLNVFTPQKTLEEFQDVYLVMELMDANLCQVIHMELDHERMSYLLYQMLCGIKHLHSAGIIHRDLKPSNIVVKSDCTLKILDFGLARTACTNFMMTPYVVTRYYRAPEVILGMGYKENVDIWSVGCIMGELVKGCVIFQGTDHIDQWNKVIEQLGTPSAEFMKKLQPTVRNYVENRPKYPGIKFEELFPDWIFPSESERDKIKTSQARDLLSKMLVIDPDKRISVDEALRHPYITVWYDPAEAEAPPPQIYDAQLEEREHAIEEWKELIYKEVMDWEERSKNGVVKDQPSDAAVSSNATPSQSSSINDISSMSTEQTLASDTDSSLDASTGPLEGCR

IC50 | Structure (SMILES)
2200 nM | C[C@H](Nc1cc(-c2c(-c3cccc(C(F)(F)F)c3)nc(C3CCNCC3)n2C)ccn1)c1ccccc1

target: T3, Mitogen-activated protein kinase 9; assay: Inhibition of c-Jun N-terminal kinase 2-alpha 1; conditions: not given

IC50 | Structure (SMILES)
1170 nM | C[C@H](Nc1cc(-c2c(-c3cccc(C(F)(F)F)c3)nc(C3CCNCC3)n2C)ccn1)c1ccccc1
175 nM | CNc1nccc(-c2[nH]c(-c3ccccc3)nc2-c2ccccc2)n1
130 nM | c1ccc(-c2nc(-c3ccccc3)c(-c3ccncc3)[nH]2)cc1
1750 nM | C[C@H](Nc1nccc(-c2[nH]c(C3CCNCC3)nc2-c2cccc(C(F)(F)F)c2)n1)c1ccccc1
295 nM | C[C@@H](Nc1nccc(-c2[nH]c(C3CCNCC3)nc2-c2cccc(C(F)(F)F)c2)n1)c1ccccc1
3300 nM | Nc1nccc(-c2[nH]c(C3CCNCC3)nc2-c2cccc(C(F)(F)F)c2)n1

target: T2, RAF proto-oncogene serine/threonine-protein kinase; assay: Inhibition of human c-Raf kinase; conditions: not given

IC50 | Structure (SMILES)
810 nM | C[C@H](Nc1cc(-c2c(-c3cccc(C(F)(F)F)c3)nc(C3CCNCC3)n2C)ccn1)c1ccccc1
3500 nM | C[C@H](Nc1nccc(-c2[nH]c(C3CCNCC3)nc2-c2cccc(C(F)(F)F)c2)n1)c1ccccc1

target: T2, RAF proto-oncogene serine/threonine-protein kinase; assay: Inhibition human c-Raf kinase at 1000 nM; conditions: not given

inhibition | Structure (SMILES)
36% | Nc1nccc(-c2[nH]c(C3CCNCC3)nc2-c2cccc(C(F)(F)F)c2)n1
